Measurements of several laboratories.
Lines come from different studies, so protocols differ.
OSBP: Oxysterol-binding protein 1 (OSBP, Homo sapiens, UniProt P22059)
CDK4 with cyclin D1: Cyclin-dependent kinase 4, with cyclin D1 (CDK4, Homo sapiens, UniProt P11802)
SLC22A8: Organic anion transporter 3 (SLC22A8, Homo sapiens, UniProt Q8TCC7)

CN(C)C(=O)c1cc2cnc(Nc3ccc(C(=O)NCCCCCCOc4cccc5c4C(=O)N(C4CCC(=O)NC4=O)C5=O)cc3)nc2n1C1CCCC1 (centres unmarked)  Kd (Cyclin-dependent kinase 4 (CDK4, Homo sapiens, UniProt P11802); binding, competition with immobilised ligand): < 0.2 µM
CCOc1ccc(C(=O)CC(SCc2ccc(OC)cc2)C(=O)O)cc1 (centres unmarked)  Ki (OSBP; ligand displacement, FP): 549 µM
CN(C)C(=O)c1cc2cnc(Nc3cccc(-c4cccc5c(=O)cc(N6CCOCC6)oc45)c3)nc2n1C1CCCC1  IC50 (CDK4 with cyclin D1; enzyme activity, inhibitor, radiometric): 0.336 µM
Nc1nc2c(ncn2[C@@H]2O[C@H](COP(=O)(O)OP(=O)(O)OP(=O)(O)O)[C@@H](O)[C@H]2O)c(=O)[nH]1  Kd (GTPase KRas (KRAS, Homo sapiens, UniProt P01116, Q61H); binding): 0.118 µM
CCOc1ccc(C(=O)CC(SCc2ccccc2)C(=O)O)cc1 (centres unmarked)  Ki (OSBP; ligand displacement, FP): > 1000 µM
CSC[C@H]1O[C@@H](n2cnc3c(N)ncnc32)[C@H](O)[C@@H]1O  Kd (tapT (Escherichia coli, UniProt Q47319); binding, ITC): 150 µM
O=C(O)c1ccc2nc(-c3cc(Cl)cc(Cl)c3)oc2c1  Ki (SLC22A8; transporter uptake, inhibitor; HEK293; pH 7.4): 2.36 µM
CCOc1ccc(C(=O)CC(SCc2ccc(Br)cc2)C(=O)O)cc1 (centres unmarked)  Ki (OSBP; ligand displacement, FP): 459 µM
CN(C)C(=O)c1cc2cnc(Nc3cc(C(=O)O)cc(-c4cccc5c(=O)cc(N6CCOCC6)oc45)c3)nc2n1C1CCCC1  IC50 (CDK4 with cyclin D1; enzyme activity, inhibitor, radiometric): > 10 µM
C=CC(=O)N1C[C@H](Nc2ncnc3[nH]ccc23)CC[C@@H]1C  Ki (SLC22A8; transporter uptake, inhibitor; HEK293; pH 7.4): 41 µM
CN(C)C(=O)c1cc2cnc(Nc3cc(C(=O)O)cc(-c4ccc5c(=O)cc(N6CCOCC6)oc5c4)c3)nc2n1C1CCCC1  IC50 (CDK4 with cyclin D1; enzyme activity, inhibitor, radiometric): 7.85 µM
CCOc1ccc(C(=O)CC(SCc2ccc(Cl)cc2)C(=O)OC)cc1 (centres unmarked)  Ki (OSBP; ligand displacement, FP): > 1000 µM
C[S+](CC[C@H](N)C(=O)O)C[C@H]1O[C@@H](n2cnc3c(N)ncnc32)[C@H](O)[C@@H]1O (some centres unmarked)  Kd (tapT (Escherichia coli, UniProt Q47319, D137A); binding, ITC): 590 µM
CN(C)C(=O)c1cc2cnc(Nc3cc(C(F)(F)F)c(-c4ccc5c(=O)cc(N6CCOCC6)oc5c4)cn3)nc2n1C1CCCC1  IC50 (CDK4 with cyclin D1; enzyme activity, inhibitor, radiometric): > 10 µM
